Measurements: ChEMBL document CHEMBL1153921, “Design, synthesis, and biological evaluation of novel 1-(1H-1,2,4-triazole-1-yl)-2-(2,4-difluorophenyl)-3-substituted benzylamino-2-propanols” (2009)
Values after ≈ are worked out from the molar mass of the structure shown.

Experiments:
Assay type in all cases: functional
Pichia kudriavzevii = experiment: Antimicrobial activity against Candida krusei by micro-broth dilution method
Outline: (§1)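 Clinical isolates. Tested by broth microdilution in 96-well plates following NCCLS M27-A2. MIC80, the minimum concentration inhibiting growth by 80%, was recorded. Marketed reference antifungals were included as positive controls.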

Candida parapsilosis = experiment: Antimicrobial activity against Candida parapsilosis by micro-broth dilution method; conditions: Lodderomyces parapsilosis; outline: as §1
Nannizzia gypsea = experiment: Antimicrobial activity against Microsporum gypseum by micro-broth dilution method; outline: as §1
Cryptococcus neoformans = experiment: Antimicrobial activity against Cryptococcus neoformans by micro-broth dilution method
Outline: (§2)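 ATCC standard strains. Broth microdilution in 96-well plates following NCCLS M27-A2 (reference broth dilution method for yeasts). Endpoint is MIC80, the lowest concentration giving 80% growth inhibition. Marketed reference antifungals ran alongside as positive controls.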

Trichophyton rubrum = experiment: Antimicrobial activity against Trichophyton rubrum by micro-broth dilution method; outline: as §1
Candida tropicalis = experiment: Antimicrobial activity against Candida tropicalis by micro-broth dilution method; outline: as §1
Candida albicans = experiment: Antimicrobial activity against Candida albicans by micro-broth dilution method; outline: as §2
Aspergillus fumigatus = experiment: Antimicrobial activity against Aspergillus fumigatus by micro-broth dilution method; outline: as §1

Row | MIC80 (Pichia kudriavzevii) | MIC80 (Candida parapsilosis) | MIC80 (Nannizzia gypsea) | MIC80 (Cryptococcus neoformans) | MIC80 (Trichophyton rubrum) | MIC80 (Candida tropicalis) | MIC80 (Candida albicans) | MIC80 (Aspergillus fumigatus) | SMILES
1 | 0.0625 µg/mL (≈ 0.155 µM) | 0.0625 µg/mL (≈ 0.155 µM) | 0.0156 µg/mL (≈ 0.0386 µM) | 0.25 µg/mL (≈ 0.618 µM) | 1 µg/mL (≈ 2.47 µM) | 0.0625 µg/mL (≈ 0.155 µM) | 0.0156 µg/mL (≈ 0.0386 µM) | > 64 µg/mL | CCCN(Cc1ccccc1F)CC(O)(Cn1cncn1)c1ccc(F)cc1F (configuration not stated)
2 | 0.0625 µg/mL (≈ 0.145 µM) | 0.0625 µg/mL (≈ 0.145 µM) | 0.0156 µg/mL (≈ 0.0362 µM) | 0.25 µg/mL (≈ 0.579 µM) | 0.25 µg/mL (≈ 0.579 µM) | 0.25 µg/mL (≈ 0.579 µM) | 0.0156 µg/mL (≈ 0.0362 µM) | 64 µg/mL (≈ 148 µM) | CC(C)N(Cc1ccc([N+](=O)[O-])cc1)CC(O)(Cn1cncn1)c1ccc(F)cc1F (configuration not stated)
3 | 0.0625 µg/mL (≈ 0.148 µM) | 0.0625 µg/mL (≈ 0.148 µM) | 0.0625 µg/mL (≈ 0.148 µM) | 0.25 µg/mL (≈ 0.594 µM) | 0.25 µg/mL (≈ 0.594 µM) | 0.25 µg/mL (≈ 0.594 µM) | 0.0625 µg/mL (≈ 0.148 µM) | 1 µg/mL (≈ 2.38 µM) | CC(C)N(Cc1ccc(Cl)cc1)CC(O)(Cn1cncn1)c1ccc(F)cc1F (configuration not stated)
4 | 0.25 µg/mL (≈ 0.537 µM) | 0.0625 µg/mL (≈ 0.134 µM) | 0.0156 µg/mL (≈ 0.0335 µM) | 0.25 µg/mL (≈ 0.537 µM) | 0.0625 µg/mL (≈ 0.134 µM) | 0.0625 µg/mL (≈ 0.134 µM) | 0.0039 µg/mL (≈ 0.00838 µM) | 4 µg/mL (≈ 8.6 µM) | CC(C)N(Cc1ccc(Br)cc1)CC(O)(Cn1cncn1)c1ccc(F)cc1F (configuration not stated)
5 | 0.25 µg/mL (≈ 0.594 µM) | 0.25 µg/mL (≈ 0.594 µM) | 1 µg/mL (≈ 2.38 µM) | 1 µg/mL (≈ 2.38 µM) | 0.25 µg/mL (≈ 0.594 µM) | 1 µg/mL (≈ 2.38 µM) | 0.0156 µg/mL (≈ 0.0371 µM) | > 64 µg/mL | CC(C)N(Cc1cccc(Cl)c1)CC(O)(Cn1cncn1)c1ccc(F)cc1F (configuration not stated)
6 | 0.0625 µg/mL (≈ 0.155 µM) | 0.0625 µg/mL (≈ 0.155 µM) | 0.0039 µg/mL (≈ 0.00964 µM) | 0.0625 µg/mL (≈ 0.155 µM) | 1 µg/mL (≈ 2.47 µM) | 0.25 µg/mL (≈ 0.618 µM) | 0.0625 µg/mL (≈ 0.155 µM) | > 64 µg/mL | CCCN(Cc1ccc(F)cc1)CC(O)(Cn1cncn1)c1ccc(F)cc1F (configuration not stated)
7 | 1 µg/mL (≈ 2.41 µM) | 0.25 µg/mL (≈ 0.603 µM) | 0.25 µg/mL (≈ 0.603 µM) | 1 µg/mL (≈ 2.41 µM) | 1 µg/mL (≈ 2.41 µM) | 0.25 µg/mL (≈ 0.603 µM) | 0.0156 µg/mL (≈ 0.0376 µM) | > 64 µg/mL | CCCN(Cc1ccc(CC)cc1)CC(O)(Cn1cncn1)c1ccc(F)cc1F (configuration not stated)
8 | 0.25 µg/mL (≈ 0.594 µM) | 0.25 µg/mL (≈ 0.594 µM) | 0.0625 µg/mL (≈ 0.148 µM) | 0.25 µg/mL (≈ 0.594 µM) | 4 µg/mL (≈ 9.5 µM) | 0.25 µg/mL (≈ 0.594 µM) | 0.0625 µg/mL (≈ 0.148 µM) | > 64 µg/mL | CCCN(Cc1cccc(Cl)c1)CC(O)(Cn1cncn1)c1ccc(F)cc1F (configuration not stated)
9 | 0.25 µg/mL (≈ 0.618 µM) | 0.0625 µg/mL (≈ 0.155 µM) | 0.0625 µg/mL (≈ 0.155 µM) | 0.25 µg/mL (≈ 0.618 µM) | 1 µg/mL (≈ 2.47 µM) | 0.25 µg/mL (≈ 0.618 µM) | 0.0625 µg/mL (≈ 0.155 µM) | > 64 µg/mL | CC(C)N(Cc1ccccc1F)CC(O)(Cn1cncn1)c1ccc(F)cc1F (configuration not stated)
10 | 0.0625 µg/mL (≈ 0.156 µM) | 0.0625 µg/mL (≈ 0.156 µM) | 0.0156 µg/mL (≈ 0.039 µM) | 0.25 µg/mL (≈ 0.624 µM) | 0.25 µg/mL (≈ 0.624 µM) | 0.0625 µg/mL (≈ 0.156 µM) | 0.0625 µg/mL (≈ 0.156 µM) | > 64 µg/mL | CCCN(Cc1ccc(C)cc1)CC(O)(Cn1cncn1)c1ccc(F)cc1F (configuration not stated)
11 | 0.25 µg/mL (≈ 0.537 µM) | 0.0039 µg/mL (≈ 0.00838 µM) | 0.0625 µg/mL (≈ 0.134 µM) | 0.25 µg/mL (≈ 0.537 µM) | 1 µg/mL (≈ 2.15 µM) | 0.25 µg/mL (≈ 0.537 µM) | 0.0625 µg/mL (≈ 0.134 µM) | > 64 µg/mL | CCCN(Cc1ccccc1Br)CC(O)(Cn1cncn1)c1ccc(F)cc1F (configuration not stated)
12 | 0.25 µg/mL (≈ 0.537 µM) | 0.0156 µg/mL (≈ 0.0335 µM) | 0.0625 µg/mL (≈ 0.134 µM) | 0.25 µg/mL (≈ 0.537 µM) | 0.25 µg/mL (≈ 0.537 µM) | 0.0625 µg/mL (≈ 0.134 µM) | 0.0625 µg/mL (≈ 0.134 µM) | > 64 µg/mL | CCCN(Cc1ccc(Br)cc1)CC(O)(Cn1cncn1)c1ccc(F)cc1F (configuration not stated)
13 | 0.25 µg/mL (≈ 0.624 µM) | 0.0625 µg/mL (≈ 0.156 µM) | 0.0625 µg/mL (≈ 0.156 µM) | 0.25 µg/mL (≈ 0.624 µM) | 0.25 µg/mL (≈ 0.624 µM) | 0.25 µg/mL (≈ 0.624 µM) | 0.0156 µg/mL (≈ 0.039 µM) | > 64 µg/mL | Cc1ccccc1CN(CC(O)(Cn1cncn1)c1ccc(F)cc1F)C(C)C (configuration not stated)
14 | 1 µg/mL (≈ 2.41 µM) | 1 µg/mL (≈ 2.41 µM) | 0.25 µg/mL (≈ 0.603 µM) | 1 µg/mL (≈ 2.41 µM) | 1 µg/mL (≈ 2.41 µM) | 1 µg/mL (≈ 2.41 µM) | 0.0625 µg/mL (≈ 0.151 µM) | > 64 µg/mL | CCc1ccc(CN(CC(O)(Cn2cncn2)c2ccc(F)cc2F)C(C)C)cc1 (configuration not stated)
